Assay results reported in ChEMBL document CHEMBL4007408, “Identification of Novel Triazole-Based Nicotinamide Phosphoribosyltransferase (NAMPT) Inhibitors Endowed with Antiproliferative and Antiinflammatory Activity” (J Med Chem, 2017).
One block for each compound: values may come before it. The source made the active and inactive calls. No cut-off for these calls is given here.

What was measured:
[1] = system: SH-SY5Y; assay: Cytotoxicity against human SH-SY5Y cells assessed as reduction in cell viability after 56 hrs by MTT assay; format: functional, cell-based; details: Homo sapiens, SH-SY5Y, 56 h; read-out: EC50
[2] = system: Mus musculus; assay: In vivo inhibition of NAMPT in DNBS-induced BALB/c mouse colitis model assessed as reduction in hemorrhagic ulcerations at 20 mg/kg, ip bid administered for 3 days post DNBS challenge; format: functional, organism-based
[3] = system: Mus musculus; assay: In vivo inhibition of NAMPT in DNBS-induced BALB/c mouse colitis model assessed as reduction in erosion at 20 mg/kg, ip bid administered for 3 days post DNBS challenge; format: functional, organism-based
[4] = system: Mus musculus; assay: In vivo inhibition of NAMPT in DNBS-induced BALB/c mouse colitis model assessed as reduction in neutrophil infiltration by measuring myeloperoxidase levels at 20 mg/kg, ip bid administered for 3 days post DNBS challenge by ELISA; format: functional, organism-based
[5] = system: Mus musculus; assay: In vivo inhibition of NAMPT in DNBS-induced BALB/c mouse colitis model assessed as reduction in mucosal congestion at 20 mg/kg, ip bid administered for 3 days post DNBS challenge; format: functional, organism-based
[6] = system: Mus musculus; assay: In vivo inhibition of NAMPT in DNBS-induced BALB/c mouse colitis model assessed as reduction in loss of body weight at 20 mg/kg, ip bid administered for 3 days post DNBS challenge; format: functional, organism-based
[7] = system: Liver; assay: Drug level in human liver microsomes treated with N-(7-(4-(Pyridin-3-yl)-1H-1,2,3-triazol-1-yl)heptyl)-[1,1'-biphenyl]-2-carboxamide after 60 mins in presence of NADPH-regenerating system by LC-UV analysis; format: ADME, microsome
Method in brief: (§1)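 Substrate at 50 μM final, with rat or human liver microsomes at 1.0 mg/ml protein, in 50 mM Tris-HCl pH 7.4. Mix held 3.3 mM MgCl2, 1% acetonitrile and an NADPH-regenerating system (1.3 mM β-NADP, 3.3 mM glucose 6-phosphate, 0.4 U/ml G6PDH). Shaken 60 min at 37 °C, stopped with ice-cold acetonitrile. LC-UV gave % residual substrate versus a no-microsome control, mean of two replicates.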

[8] = system: Liver; assay: Drug level in Wistar Han rat liver microsomes treated with N-(7-(4-(Pyridin-3-yl)-1H-1,2,3-triazol-1-yl)heptyl)-[1,1'-biphenyl]-2-carboxamide after 60 mins in presence of NADPH-regenerating system by LC-UV analysis; format: ADME, microsome; method in brief: as §1
[9] = system: Liver; assay: Drug level in Wistar Han rat liver microsomes treated with N-(biphenyl-2-yl)-8-(4-(pyridin-3-yl)-1H-1,2,3-triazol-1-yl)octanamide after 60 mins by LC-ESI-MS analysis; format: ADME, microsome
[10] = system: Liver; assay: Drug level in human liver microsomes treated with N-(biphenyl-2-yl)-8-(4-(pyridin-3-yl)-1H-1,2,3-triazol-1-yl)octanamide after 60 mins by LC-ESI-MS analysis; format: ADME, microsome
[11] = biological target: Nicotinamide phosphoribosyltransferase (Mus musculus, UniProt Q99KQ4); assay: Inhibition of recombinant mouse NAMPT expressed in bacterial expression system using nicotinamide as substrate after 1 hr by fluorescence based NMNAT-3 enzyme coupled assay; details: read-out: IC50
[12] = system: A2780; assay: Cytotoxicity against human A2780 cells assessed as reduction in cell viability; format: functional, cell-based
[13] = AUC in athymic Nu/Nu Harlan mouse at 10 mg/kg, iv administered as single dose up to 24 hrs by LC-ESI-MS analysis; format: ADME, organism-based; set-up: time < 24 hr, dose 10 mg/kg, route intravenous; details: in vivo
[14] = system: A2780; assay: Antitumor activity against human A2780 cells xenografted in athymic nu/nu Harlan mouse assessed as reduction in tumor growth at 10 mg/kg, ip bid administered for 8 consecutive days; format: functional, organism-based
[15] = system: Liver; assay: Stability in human liver microsomes assessed as mixed function oxidase mediated compound cleavage after 60 mins in presence of NADPH-regenerating system by LC-UV analysis; format: ADME, microsome; details: 1 h; method in brief: as §1
[16] = biological target: Nicotinamide phosphoribosyltransferase (Homo sapiens, UniProt P43490); assay: Inhibition of NAMPT in human Jurkat T cells assessed as reduction in NAD levels; format: cell-based
[17] = system: Liver; assay: Drug metabolism in Wistar Han rat liver microsomes assessed as pyridine N-oxidation after 60 mins in presence of NADPH-regenerating system by LC-UV analysis; format: ADME, microsome; details: 1 h
Method in brief: (§2)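 Metabolites were characterized by LC-ESI-MSn on supernatants of 60 min, 37 °C incubations. Each used 50 μM substrate with rat or human liver microsomes (1.0 mg/ml protein) in 50 mM Tris-HCl pH 7.4 with 3.3 mM MgCl2, 1% acetonitrile and an NADPH-regenerating system. Reactions were quenched with cold acetonitrile and centrifuged.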

[18] = system: Liver; assay: Drug metabolism in human liver microsomes assessed as pyridine N-oxidation after 60 mins in presence of NADPH-regenerating system by LC-UV analysis; format: ADME, microsome; details: 1 h; method in brief: as §2
[19] = Drug metabolism in human liver microsomes assessed as mixed function oxidase mediated compound cleavage by measuring compound remaining after 60 mins in presence of NADPH-regenerating system by LC-UV analysis; format: ADME; details: read-out: Stability; method in brief: as §1
[20] = Clearance in athymic Nu/Nu Harlan mouse at 10 mg/kg, iv administered as single dose up to 24 hrs by LC-ESI-MS analysis; format: ADME, organism-based; details: in vivo
[21] = system: Liver; assay: Stability in Wistar Han rat liver microsomes after 60 mins by LC-ESI-MS analysis; format: ADME, microsome; details: 1 h
[22] = system: Liver; assay: Stability in human liver microsomes after 60 mins by LC-ESI-MS analysis; format: ADME, microsome; details: 1 h
[23] = Drug metabolism in Wistar Han rat liver microsomes assessed as mixed function oxidase mediated compound cleavage by measuring compound remaining after 60 mins in presence of NADPH-regenerating system by LC-UV analysis; format: ADME; details: read-out: Stability; method in brief: as §1
[24] = Half life in athymic Nu/Nu Harlan mouse at 10 mg/kg, iv administered as single dose up to 24 hrs by LC-ESI-MS analysis; format: ADME, organism-based; details: in vivo
[25] = Volume of distribution in athymic Nu/Nu Harlan mouse at 10 mg/kg, iv administered as single dose up to 24 hrs by LC-ESI-MS analysis; format: ADME, organism-based; details: in vivo
[26] = Stability in Wistar Han rat liver microsomes assessed as mixed function oxidase mediated compound cleavage after 60 mins in presence of NADPH-regenerating system by LC-UV analysis; format: ADME; details: 1 h; method in brief: as §1

Chain of Nicotinamide phosphoribosyltransferase (Mus musculus, UniProt Q99KQ4) (Q99KQ4 whole entry): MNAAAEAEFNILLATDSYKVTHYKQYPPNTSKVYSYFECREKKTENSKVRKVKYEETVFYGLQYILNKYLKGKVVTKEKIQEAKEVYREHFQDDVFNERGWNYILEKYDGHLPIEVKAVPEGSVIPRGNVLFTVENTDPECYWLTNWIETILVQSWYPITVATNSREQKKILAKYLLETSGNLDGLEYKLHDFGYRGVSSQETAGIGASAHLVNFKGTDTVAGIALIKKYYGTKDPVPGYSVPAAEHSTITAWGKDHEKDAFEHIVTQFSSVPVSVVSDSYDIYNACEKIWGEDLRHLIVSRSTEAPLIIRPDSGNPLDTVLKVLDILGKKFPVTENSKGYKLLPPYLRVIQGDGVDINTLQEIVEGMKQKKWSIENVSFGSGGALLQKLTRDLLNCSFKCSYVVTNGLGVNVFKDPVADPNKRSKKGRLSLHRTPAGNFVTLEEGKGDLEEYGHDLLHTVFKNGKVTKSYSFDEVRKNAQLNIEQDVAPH
Chain of Nicotinamide phosphoribosyltransferase (Homo sapiens, UniProt P43490) (P43490 whole entry): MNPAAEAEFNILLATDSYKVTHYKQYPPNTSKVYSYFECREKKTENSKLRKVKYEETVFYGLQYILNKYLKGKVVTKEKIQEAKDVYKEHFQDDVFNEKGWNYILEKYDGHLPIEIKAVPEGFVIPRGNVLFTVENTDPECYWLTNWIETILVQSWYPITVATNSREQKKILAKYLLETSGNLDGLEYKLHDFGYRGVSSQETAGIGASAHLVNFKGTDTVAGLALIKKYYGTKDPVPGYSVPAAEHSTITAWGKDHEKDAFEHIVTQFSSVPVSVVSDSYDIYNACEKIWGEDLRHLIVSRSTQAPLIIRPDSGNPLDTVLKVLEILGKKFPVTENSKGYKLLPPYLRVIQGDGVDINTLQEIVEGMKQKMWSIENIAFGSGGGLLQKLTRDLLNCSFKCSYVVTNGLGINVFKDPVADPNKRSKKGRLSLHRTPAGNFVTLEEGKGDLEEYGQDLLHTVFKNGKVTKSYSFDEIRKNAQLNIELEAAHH

Structure (SMILES): O=C(Nc1ccccc1-c1ccccc1)OCCCCCCn1cc(-c2cccnc2)nn1
- EC50 [1]: 34 nM

Structure (SMILES): C[C@@H]1C[C@H]2[C@@H]3CCC4=CC(=O)C=C[C@]4(C)[C@@]3(F)[C@@H](O)C[C@]2(C)[C@@]1(O)C(=O)CO
- inhibition [2]: Active
- inhibition [3]: Active
- inhibition [4]: Active
- inhibition [5]: Active
- inhibition [6]: Active

Structure (SMILES): O=C(CCCCCCCc1cc(-c2cccnc2)[nH]n1)Nc1ccccc1-c1ccccc1
- EC50 [1]: 384 nM

Structure (SMILES): O=S(=O)(NCCCCCCCCn1cc(-c2cccnc2)nn1)c1ccccc1Br
- EC50 [1]: 171 nM

Structure (SMILES): O=S(=O)(NCCCCCCCn1cc(-c2cccnc2)nn1)c1ccccc1-c1ccccc1
- EC50 [1]: 99.2 nM

Structure (SMILES): O=S(=O)(NCCCCCCn1cc(-c2cccnc2)nn1)c1ccccc1Br
- EC50 [1]: 175 nM

Structure (SMILES): c1ccc(-c2ccccc2OCCCc2ccc(-n3cc(-c4cccnc4)nn3)cc2)cc1
- EC50 [1]: 71 nM

- Drug metabolism [7]: Metabolite_Detected
- Drug metabolism [8]: Metabolite_Detected
Structure (SMILES): O=C(O)CCCCCCn1cc(-c2cccnc2)nn1

Structure (SMILES): c1ccc(-c2ccccc2-n2cc(CCCCCCCn3cc(-c4cccnc4)nn3)nn2)cc1
- EC50 [1]: 55.1 nM

- Drug metabolism [9]: Metabolite_Detected
- Drug metabolism [10]: Metabolite_Detected
Structure (SMILES): O=C(O)CCCCCCCn1cc(-c2cccnc2)nn1

Structure (SMILES): c1ccc(-c2ccccc2-n2cc(CCCCCCCc3cn(-c4cccnc4)nn3)nn2)cc1
- EC50 [1]: > 500 nM

Structure (SMILES): c1ccc(-c2ccccc2CNCCCCCCn2cc(-c3cccnc3)nn2)cc1
- EC50 [1]: 202 nM

- IC50 [11]: 8.1 nM
- AUC at 24 h [13]: 2250 ng·h/mL
- Stability [15]: Stable
- IC50 [16]: 7.8 nM
- Drug metabolism [17]: Metabolite_Detected
- Drug metabolism [18]: Metabolite_Detected
- remaining at 1 h [19]: 87%
- clearance [20]: 74 mL/min/kg
- Stability [21]: Stable
- Stability [22]: Stable
- remaining at 1 h [23]: 47%
- half-life [24]: 1.48 h
- Vd [25]: 9.4 L/kg
- Stability [26]: Stable
Structure (SMILES): c1ccc(-c2ccccc2-c2cn(CCCCCCCn3cc(-c4cccnc4)nn3)nn2)cc1
- IC50 [12]: 5.8 nM
- inhibition [14]: inactive
- EC50 [1]: 9.1 nM

Structure (SMILES): c1ccc(-c2ccccc2Oc2ccc(CCCn3cc(-c4cccnc4)nn3)cc2)cc1
- EC50 [1]: > 500 nM

Structure (SMILES): c1ccc(-c2ccccc2CNCCCCCCCn2cc(-c3cccnc3)nn2)cc1
- EC50 [1]: 237 nM

Structure (SMILES): c1ccc(-c2ccccc2-c2cn(CCCCCCCc3cn(-c4cccnc4)nn3)nn2)cc1
- EC50 [1]: 84.2 nM

- IC50 [11]: 32.4 nM
Structure (SMILES): O=C(NCCCCCCCn1cc(-c2cccnc2)nn1)Nc1ccccc1-c1ccccc1
- EC50 [1]: 7 nM

- IC50 [11]: 31.3 nM
Structure (SMILES): c1ccc(-c2ccccc2OCCCCCCCn2cc(-c3cccnc3)nn2)cc1
- EC50 [1]: 15 nM

Structure (SMILES): O=C(NCCCCCCCCn1cc(-c2cccnc2)nn1)c1ccccc1-c1ccccc1
- EC50 [1]: 194 nM

Structure (SMILES): O=C(Nc1ccccc1-c1ccccc1)OCCCCCCCCn1cc(-c2cccnc2)nn1
- EC50 [1]: 255 nM

Structure (SMILES): O=C(CCCCCCCc1nnc(-c2cccnc2)o1)Nc1ccccc1-c1ccccc1
- EC50 [1]: 370 nM
